Laboratory results as given in ChEMBL document CHEMBL5252671, “Design, synthesis and evaluation of the anti-breast cancer activity of 1,3-oxazolo[4,5-d]pyrimidine and 1,3-oxazolo[5,4-d]pyrimidine derivatives” (2023).

What was measured:
Format in all cases: functional
MCF7 [1] = assay: Antiproliferative activity against human MCF7 cells assessed as inhibition of cell growth at 1 X 10^-5 M measured for 48 hrs by sulforhodamine B assay relative to control; conditions: MCF7, 48 h, dose 1 10^-5M
Summary of the method: (§1)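 NCI one-dose screen. Cells were seeded at 5000-40000/well in RPMI 1640 with 5% FBS and 2 mM L-glutamine and preincubated 24 h at 37 °C in 5% CO2. Compound was added at 10⁻⁵ M for 48 h. Cells were then fixed with 10% TCA, stained with sulforhodamine B, washed with 1% acetic acid, solubilized in 10 mM Tris and read as OD at 510 nm.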

MDA-MB-231 [2] = assay: Antiproliferative activity against human MDA-MB-231 cells assessed as inhibition of cell growth at 1 X 10^-5 M measured for 48 hrs by sulforhodamine B assay relative to control; conditions: MDA-MB-231, 48 h, dose 1 10^-5M; summary of the method: as §1
Hs-578T [3] = assay: Antiproliferative activity against human Hs-578T cells assessed as inhibition of cell growth at 1 X 10^-5 M measured for 48 hrs by sulforhodamine B assay relative to control; conditions: dose 1 10^-5M; summary of the method: as §1
BT-549 [4] = assay: Antiproliferative activity against human BT-549 cells assessed as inhibition of cell growth at 1 X 10^-5 M measured for 48 hrs by sulforhodamine B assay relative to control; conditions: BT-549, 48 h, dose 1 10^-5M; summary of the method: as §1
T47D [5] = assay: Antiproliferative activity against human T47D cells assessed as inhibition of cell growth at 1 X 10^-5 M measured for 48 hrs by sulforhodamine B assay relative to control; conditions: dose 1 10^-5M; summary of the method: as §1
MDA-MB-468 [6] = assay: Antiproliferative activity against human MDA-MB-468 cells assessed as inhibition of cell growth at 1 X 10^-5 M measured for 48 hrs by sulforhodamine B assay relative to control; conditions: MDA-MB-468, 48 h, dose 1 10^-5M; summary of the method: as §1
MCF7 [7] = assay: Anticancer activity against human MCF7 cells measured at 48 hrs
Summary of the method: (§2)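 NCI DTP five-dose screen on the breast subpanel: compound at 0.01, 0.1, 1, 10 and 100 μM for 48 h. Cell density read by sulforhodamine B (protein content). GI50, TGI and LC50 were derived from the T, T0 and C optical densities using the NCI formulas.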

MDA-MB-231 [8] = assay: Anticancer activity against human MDA-MB-231 cells measured at 48 hrs; summary of the method: as §2
Hs-578T [9] = assay: Anticancer activity against human Hs-578T cells measured at 48 hrs; summary of the method: as §2
BT-549 [10] = assay: Anticancer activity against human BT-549 cells measured at 48 hrs; summary of the method: as §2
T47D [11] = assay: Anticancer activity against human T47D cells measured at 48 hrs; conditions: for CC50: read-out: LC50 (the source's name); summary of the method: as §2
MDA-MB-468 [12] = assay: Anticancer activity against human MDA-MB-468 cells measured at 48 hrs; summary of the method: as §2

Structure (SMILES)	inhibition at 10 µM (MCF7 [1])	inhibition at 10 µM (MDA-MB-231 [2])	inhibition at 10 µM (Hs-578T [3])	inhibition at 10 µM (BT-549 [4])	inhibition at 10 µM (T47D [5])	inhibition at 10 µM (MDA-MB-468 [6])	GI50 (MCF7 [7])	LC50 (concentration giving 50% net cell kill) (MCF7 [7])	TGI (MCF7 [7])	GI50 (MDA-MB-231 [8])	LC50 (concentration killing 50% of starting cells) (MDA-MB-231 [8])	TGI (MDA-MB-231 [8])	GI50 (Hs-578T [9])	TGI (Hs-578T [9])	GI50 (BT-549 [10])	TGI (BT-549 [10])	GI50 (T47D [11])	TGI (T47D [11])	GI50 (MDA-MB-468 [12])	LC50 (concentration giving 50% net cell kill) (MDA-MB-468 [12])	also measured
c1ccc(-c2nc(N3CCCNCC3)c3oc(-c4ccccc4)nc3n2)cc1	132%	180%	131%	126%	123%	171%	1.41 µM	5.69 µM	2.83 µM	1.56 µM	5.65 µM	2.97 µM	1.86 µM	4.13 µM	1.73 µM	3.18 µM	1.69 µM	3.48 µM	1.48 µM	5.54 µM	LC50 (50% lethal concentration) (Hs-578T [9]): 9.16 µM; LC50 (concentration giving 50% net cell kill) (BT-549 [10]): 5.86 µM; CC50 (T47D [11]): 7.15 µM; TGI (MDA-MB-468 [12]): 2.87 µM
Cc1ccc(-c2nc3nc(-c4ccc(Br)cc4)nc(N4CCCNCC4)c3o2)cc1	176%	157%	130%	1%	108%	165%	1.78 µM	6.91 µM	3.51 µM	1.93 µM	8.5 µM	4.05 µM	17.2 µM	37.1 µM	16 µM	34.6 µM	3.06 µM	13.9 µM	3.98 µM	52.5 µM	LC50 (50% lethal concentration) (Hs-578T [9]): 80.2 µM; LC50 (concentration giving 50% net cell kill) (BT-549 [10]): 75 µM; CC50 (T47D [11]): 65.5 µM; TGI (MDA-MB-468 [12]): 15.9 µM
Cc1ccc(-c2nc3nc(-c4ccc(F)cc4)nc(N4CCCNCC4)c3o2)cc1	172%	185%	176%	177%	164%	176%	1.23 µM	7.14 µM	2.96 µM	1.63 µM	5.91 µM	3.11 µM	1.78 µM	3.69 µM	1.66 µM	3.37 µM	1.85 µM	3.94 µM	1.58 µM	6.41 µM	LC50 (50% lethal concentration) (Hs-578T [9]): 7.63 µM; LC50 (concentration giving 50% net cell kill) (BT-549 [10]): 6.85 µM; TGI (MDA-MB-468 [12]): 3.18 µM
Cc1ccc(-c2nc3nc(-c4ccc(F)cc4)nc(N4CCNCC4)c3o2)cc1	174%	129%	106%	1%	127%	46%	1.66 µM	7.4 µM	3.51 µM	1.86 µM	7.09 µM	3.63 µM	2.06 µM	5.12 µM	13.6 µM	30.1 µM	2.3 µM	6.92 µM	1.74 µM	6.56 µM	LC50 (50% lethal concentration) (Hs-578T [9]): 37 µM; LC50 (concentration giving 50% net cell kill) (BT-549 [10]): 66.8 µM; CC50 (T47D [11]): > 100 µM; TGI (MDA-MB-468 [12]): 3.38 µM
Cc1ccc(-c2nc(N3CCCNCC3)c3oc(-c4ccccc4)nc3n2)cc1	175%	192%	130%	19%	167%	176%	1.59 µM	7.45 µM	3.44 µM	1.77 µM	6.06 µM	3.27 µM	1.94 µM	4.22 µM	1.62 µM	3.14 µM	2.02 µM	4 µM	1.55 µM	6.75 µM	LC50 (50% lethal concentration) (Hs-578T [9]): 9.21 µM; CC50 (T47D [11]): 7.94 µM; TGI (MDA-MB-468 [12]): 3.24 µM
Cc1ccc(-c2nc3nc(-c4ccc(Cl)cc4)nc(N4CCCNCC4)c3o2)cc1	179%	176%	151%	1%	136%	154%	1.7 µM	6.75 µM	3.39 µM	1.87 µM	6.21 µM	3.37 µM	1.93 µM	4.17 µM	1.9 µM	3.61 µM	1.94 µM	4.14 µM	1.78 µM	6.59 µM	LC50 (50% lethal concentration) (Hs-578T [9]): 9.02 µM; LC50 (concentration giving 50% net cell kill) (BT-549 [10]): 6.86 µM; CC50 (T47D [11]): 8.84 µM; TGI (MDA-MB-468 [12]): 3.42 µM
Cc1ccc(-c2nc3nc(-c4ccccc4)nc(N4CCNCC4)c3o2)cc1	166%	179%	151%	172%	168%	187%	0.33 µM	5.74 µM	1.45 µM	0.26 µM	2.61 µM	0.67 µM	2.02 µM	4.22 µM	1.72 µM	3.2 µM	0.35 µM	1.51 µM	0.29 µM	4.84 µM	LC50 (concentration giving 50% net cell kill) (BT-549 [10]): 5.99 µM; CC50 (T47D [11]): 6.33 µM; TGI (MDA-MB-468 [12]): 1.18 µM
Cc1ccc(-c2nc3nc(-c4ccccc4)nc(N4CCCNCC4)c3o2)cc1	178%	187%	118%	72%	145%	168%	1.48 µM	8.29 µM	3.5 µM	1.81 µM	6.1 µM	3.32 µM	1.83 µM	4.02 µM	1.63 µM	3.19 µM	1.72 µM	3.5 µM	1.59 µM	7.04 µM	LC50 (50% lethal concentration) (Hs-578T [9]): 8.85 µM; LC50 (concentration giving 50% net cell kill) (BT-549 [10]): 6.25 µM; CC50 (T47D [11]): 7.1 µM; TGI (MDA-MB-468 [12]): 3.35 µM
